From ChEMBL document CHEMBL2157892, “Modifications around the hydroxamic acid chelating group of fosmidomycin, an inhibitor of the metalloenzyme 1-deoxyxylulose 5-phosphate reductoisomerase (DXR)” (Bioorg Med Chem Lett, 2012)
Calls of active or inactive are those of the source. No cut-off for these calls is given here.

What was measured:
[1] = Inhibition of Escherichia coli recombinant His6-tagged DXR expressed in Escherichia coli XL-1 blue using DXP as substrate after 5 mins by spectrophotometric analysis
Method in brief: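 Recombinant His-tagged E. coli DXR. DXP-to-MEP conversion followed as NADPH consumption at 340 nm by UV–visible spectrophotometry, assay pH 7.5. Enzyme, NADPH and inhibitor were not pre-incubated; the reaction was started by adding DXP. IC50 derived from the rate data.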

[2] = Inhibition of Escherichia coli recombinant His6-tagged DXR expressed in Escherichia coli XL-1 blue using DXP as substrate incubated for 2 mins prior to substrate addition measured after 5 mins by spectrophotometric analysis
Method in brief: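 His-tagged E. coli DXR, assayed at pH 7.5. Inhibitor was pre-incubated with enzyme and NADPH for 2 min at 37 °C, then DXP was added to start the reaction. Activity was read as NADPH consumption at 340 nm on a UV–visible spectrophotometer, and IC50 was derived from it.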

Escherichia coli [3] = test: Inhibition of Escherichia coli recombinant His6-tagged DXR expressed in Escherichia coli XL-1 blue using DXP as substrate at 1000 uM incubated for 2 mins prior to substrate addition measured after 5 mins by spectrophotometric analysis
Escherichia coli [4] = test: Inhibition of Escherichia coli recombinant His6-tagged DXR expressed in Escherichia coli XL-1 blue using DXP as substrate at 1000 uM after 5 mins by spectrophotometric analysis
Escherichia coli [5] = test: Ratio of IC50 for Escherichia coli recombinant His6-tagged DXR without preincubation to IC50 for Escherichia coli recombinant His6-tagged DXR with preincubation
[6] = Drug degradation assessed as carbon disulfide production at pH 7.5; type: physicochemical; settings: buffer

SMILES | IC50 [1] | IC50 [2] | inhibition (Escherichia coli [3]) | inhibition (Escherichia coli [4]) | Ratio IC50 (Escherichia coli [5]) | Drug degradation [6]
O=P(O)(O)CCc1cccc(O)c1O | 2000 µM | 1200 µM |  |  |  | 
CSC(=S)N(C)CCCP(=O)(O)O |  |  | inactive | inactive |  | 
O=CN(O)CCCP(=O)(O)O [FOSMIDOMYCIN] | 0.25 µM | 0.032 µM |  |  | 8 | 
CON(C)C(=O)CCCP(=O)(O)O | 6900 µM | 3800 µM |  |  |  | 
O=P(O)(O)CCCc1cccc(O)c1O |  |  | inactive | inactive |  | 
CN(O)C(=O)CCCP(=O)(O)O | 0.5 µM | 0.048 µM |  |  | 10 | 
CONC(=O)CCCP(=O)(O)O | 11500 µM | 930 µM |  |  |  | 
CN(CCP(=O)([O-])O)C(=S)[S-].[Na+].[Na+] |  |  | inactive | inactive |  | Active
CN(CCCP(=O)([O-])O)C(=S)[S-].[Na+].[Na+] |  |  | inactive | inactive |  | Active
NNC(=O)CCCP(=O)(O)O | 1800 µM | 1000 µM |  |  |  | 
CSC(=S)NCCP(=O)(O)O | 2800 µM | 2700 µM |  |  |  | 
